Reference: ChEMBL document CHEMBL2176969, “O2-sulfonylethyl protected isopropylamine diazen-1-ium-1,2-diolates as nitroxyl (HNO) donors: synthesis, β-elimination fragmentation, HNO release, positive inotropic properties, and blood pressure lowering studies” (J Med Chem, 2012)
Activity calls are given as the source filed them. The rule behind the calls is not given here.

How the values were obtained:
[1] = Induction of nitroxyl release in 7.5% DMSO and 92.5% phosphate buffer at pH 7.4 at 200 uM after 2 hrs by LC-MS analysis; format: physicochemical; conditions: pH 7.4, 2 h
Procedure, shortened: (§1)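 Donor at 200 μM with 1 mM trapping phosphine in 7.5% DMSO/92.5% phosphate buffer pH 7.4, 37 °C, with 5.05 μM 4-hydroxybenzophenone internal standard. Quenched with H₂O₂ after 2 or 48 h, dried, taken up in MeOH. HNO-derived amide quantified by LC–MS (ESI negative) from a standard curve; percent of 1 mol HNO/mol; mean of triplicates.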

[2] = Induction of nitroxyl release in 7.5% DMSO and 92.5% phosphate buffer at pH 7.4 at 200 uM after 48 hrs by LC-MS analysis; format: physicochemical; conditions: pH 7.4, 48 h; procedure, shortened: as §1
[3] = Induction of nitrite release in phosphate buffer at pH 10 at 50 uM after 1.5 hrs by Griess reaction; format: physicochemical; conditions: Tris buffer, pH 10, 1.5 h, in the assay text read “Tris buffer” for “phosphate buffer”
Procedure, shortened: (§2)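 Compound at 50 μM was incubated 1.5 h at 37 °C in phosphate buffer pH 7.4 or Tris buffer pH 10.0, both containing 5% DMSO. Nitrite was measured by Griess reaction and expressed as percent of the initial compound concentration; mean of n = 3.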

[4] = Induction of nitrite release in phosphate buffer at pH 7.4 at 50 uM after 1.5 hrs by Griess reaction; format: physicochemical; conditions: pH 7.4, 1.5 h; procedure, shortened: as §2
[5] = Induction of nitrous oxide release in MeOH/TBS buffer at pH 7.4 at 25 mM after 0.5 hrs by gas chromatographic analysis; format: physicochemical; conditions: pH 7.4, 0.5 h, 25000 µM
Procedure, shortened: (§3)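 Compound (0.04 mmol, 25 mM) in a sealed, inert-gas-flushed flask with 0.8 mL solvent: MeOH plus 500 mM Tris (0.2 mM EDTA), 1:1, at pH 7.4 or 10.0, ± 50 mM GSH, 37 °C. Headspace N₂O measured by GC with electron-capture detection against a standard curve. Yield assumes 2 HNO → 1 N₂O; mean of n = 3; pH-10 runs ended near pH 9.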

[6] = Induction of nitrous oxide release in MeOH/TBS buffer at pH 10 at 25 mM after 2 hrs by gas chromatographic analysis in presence of glutathione; format: physicochemical; conditions: pH 10, 2 h, 25000 µM; procedure, shortened: as §3
[7] = Induction of nitrous oxide release in MeOH/TBS buffer at pH 10 at 25 mM after 2 hrs by gas chromatographic analysis; format: physicochemical; conditions: pH 10, 2 h, 25000 µM; procedure, shortened: as §3
[8] = Induction of nitrous oxide release in MeOH/TBS buffer at pH 7.4 at 25 mM after 2 hrs by gas chromatographic analysis in presence of glutathione; format: physicochemical; conditions: pH 7.4, 2 h, 25000 µM; procedure, shortened: as §3
[9] = Induction of nitrous oxide release in MeOH/TBS buffer at pH 7.4 at 25 mM after 2 hrs by gas chromatographic analysis; format: physicochemical; conditions: pH 7.4, 2 h, 25000 µM; procedure, shortened: as §3
[10] = Induction of nitrous oxide release in MeOH/TBS buffer at pH 7.4 at 25 mM after 0.5 hrs by gas chromatographic analysis in presence of glutathione; format: physicochemical; conditions: pH 7.4, 0.5 h, 25000 µM; procedure, shortened: as §3
[11] = Half life in phosphate buffer at pH 7.4 by spectrophotometric method; format: physicochemical
Procedure, shortened: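 Decay followed by loss of diazeniumdiolate absorbance near 245 nm in pH 7.4 phosphate buffer with 5% DMSO at 37 °C. Half-life obtained from linear regression of ln(A_t − A_∞) against time.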

[12] = Induction of nitrous oxide release in MeOH/TBS buffer at pH 7.4 at 25 mM after 48 hrs by gas chromatographic analysis; format: physicochemical; conditions: pH 7.4, 48 h, 25000 µM; procedure, shortened: as §3
[13] = Induction of nitrous oxide release in MeOH/TBS buffer at pH 10 at 25 mM after 0.5 hrs by gas chromatographic analysis in presence of glutathione; format: physicochemical; conditions: pH 10, 0.5 h, 25000 µM; procedure, shortened: as §3
[14] = Induction of nitrous oxide release in MeOH/TBS buffer at pH 10 at 25 mM after 0.5 hrs by gas chromatographic analysis; format: physicochemical; conditions: pH 10, 0.5 h, 25000 µM; procedure, shortened: as §3
[15] = Induction of nitrous oxide release in MeOH/TBS buffer at pH 7.4 at 25 mM after 48 hrs by gas chromatographic analysis in presence of glutathione; format: physicochemical; conditions: pH 7.4, 48 h, 25000 µM; procedure, shortened: as §3
Heart [16] = assay: Effect on heart rate in C57BL/6 mouse Langendorff perfused heart at 100 uM measured for 20 mins; format: ADME, tissue-based
Procedure, shortened: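 C57BL/6 mouse hearts perfused with Krebs–Henseleit buffer, stabilized 20 min, then perfused 20 min with compound at 100 μM; isoproterenol 100 μM as positive inotropic control. Heart rate, LVDP and rates of contraction and relaxation recorded.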

Heart [17] = assay: Positive inotropic activity in C57BL/6 mouse Langendorff perfused heart assessed as rate of relaxation at 100 uM measured for 20 mins; format: functional
Procedure, shortened: (§4)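 Hearts from C57BL/6 mice perfused with Krebs-Henseleit buffer. After 20 min stabilisation with buffer, hearts were perfused with test compound (100 μM) or isoproterenol (100 μM, positive inotropic control) for 20 min. Heart rate, diastolic and systolic rates, and left ventricular developed pressure were recorded. Baseline contractile function was measured as LVDP.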

Heart [18] = assay: Positive inotropic activity in C57BL/6 mouse Langendorff perfused heart assessed as left ventricular developed pressure at 100 uM measured for 20 mins; format: functional; procedure, shortened: as §4
Heart [19] = assay: Positive inotropic activity in C57BL/6 mouse Langendorff perfused heart assessed as rate of contraction at 100 uM measured for 20 mins; format: functional; procedure, shortened: as §4
Mus musculus [20] = assay: Antihypertensive activity in C57 mouse assessed as reduction of mean blood pressure at 22.5 mg/kg, po after 6 hrs relative to control; format: functional
Procedure, shortened: (§5)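 Conscious C57 black mice dosed orally at 22.5 mg/kg (60.345 μmol/kg), vehicle water with 1% methylcellulose; vehicle-only controls (n = 6), treated n = 4 at 1 h, 5 at 3 h, 6 at 6 h. Noninvasive BP (systolic, diastolic; mean = average of the two) and heart rate read at 1, 3, 6 h; each value is the average of three consecutive readings per mouse.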

Mus musculus [21] = assay: Antihypertensive activity in C57 mouse assessed as reduction of systolic blood pressure at 22.5 mg/kg, po after 6 hrs relative to control; format: functional, Artery; procedure, shortened: as §5
Mus musculus [22] = assay: Effect on heart rate in C57 mouse at 22.5 mg/kg, po after 1 hr relative to control; format: ADME, organism-based; design: dose 22.5 mg/kg, route oral; conditions: in vivo; procedure, shortened: as §5
Mus musculus [23] = assay: Antihypertensive activity in C57 mouse assessed as reduction of mean blood pressure at 22.5 mg/kg, po after 3 hrs relative to control; format: functional; procedure, shortened: as §5
Mus musculus [24] = assay: Antihypertensive activity in C57 mouse assessed as reduction of systolic blood pressure at 22.5 mg/kg, po after 3 hrs relative to control; format: functional, Artery; procedure, shortened: as §5
Mus musculus [25] = assay: Antihypertensive activity in C57 mouse assessed as reduction of diastolic blood pressure at 22.5 mg/kg, po after 1 to 6 hrs relative to control; format: functional, organism-based; design: dose 22.5 mg/kg; conditions: Artery, in the assay text read “after 3 to 6 hrs” for “after 1 to 6 hrs”; procedure, shortened: as §5
Mus musculus [26] = assay: Effect on heart rate in C57 mouse at 22.5 mg/kg, po after 3 hrs relative to control; format: ADME, organism-based; design: dose 22.5 mg/kg, route oral; conditions: in vivo; procedure, shortened: as §5
Mus musculus [27] = assay: Antihypertensive activity in C57 mouse assessed as reduction of systolic blood pressure at 22.5 mg/kg, po after 1 hr relative to control; format: functional, Artery; procedure, shortened: as §5
Mus musculus [28] = assay: Antihypertensive activity in C57 mouse assessed as reduction of mean blood pressure at 22.5 mg/kg, po after 1 hr relative to control; format: functional; procedure, shortened: as §5
Mus musculus [29] = assay: Effect on heart rate in C57 mouse at 22.5 mg/kg, po after 6 hrs relative to control; format: ADME, organism-based; design: dose 22.5 mg/kg, route oral; conditions: in vivo; procedure, shortened: as §5

Structure (SMILES)	Activity [1]	Activity [2]	Activity [3]	Activity [4]	Activity [5]	Activity [6]	Activity [7]	Activity [8]	Activity [9]	Activity [10]	half-life [11]	Activity [12]	Activity [13]	Activity [14]	Activity [15]	further results
CC(C)N/[N+]([O-])=N/OCS(C)(=O)=O	0.31%	4%	4.6%	0.4%												
CC(C)N/[N+]([O-])=N/OCCS(=O)(=O)NOCc1ccccc1	47.3%	55.4%	24%	6%	3.8%	30.3%	61.3%	0.4%	9.7%	0.3%	6.6 h	27.5%	24.2%	56.8%	0.8%	
CC(C)N(C(=O)OC(C)(C)C)/[N+]([O-])=N/OCCS(C)(=O)=O	5.1%	7.2%	25.4%	28.6%												
CC(C)NCC(O)c1ccc(O)c(O)c1 (configuration not stated) [ISOPROTERENOL]																Activity (Heart [16]): 334 bpm; Activity (Heart [17]): -5882 cmH2O/ms; Activity (Heart [18]): 157 cmH2O; Activity (Heart [19]): 5330 cmH2O/ms
CC(=O)OCO/N=[N+](\[O-])NC(C)C											0.683 h					
[Na+].[Na+].[O-][N+]([O-])=NO [ANGELI'S SALT]	85.9%	85.7%														
CC(C)N[N+]([O-])=N[O-].[Na+]	5.4%	5.1%	36%	62%	9.4%	9.5%	5.7%	7.4%	8.3%	6.1%	0.0383 h	7%	8.5%	5.9%	6.8%	
CC(C)N/[N+]([O-])=N/OCCS(C)(=O)=O	51.2%	61.4%	26%	1.8%	0.5%	2.2%	62.2%	0.9%	1.6%	1.3%	15.3 h	10.4%	0.4%	52.9%	0.1%	Activity (Heart [16]): 269 bpm; mean blood pressure (Mus musculus [20]): 87.5 mmHg; systolic blood pressure (Mus musculus [21]): 114.4 mmHg; Activity (Mus musculus [22]): 531 bpm; Activity (Heart [17]): -5330 cmH2O/ms; mean blood pressure (Mus musculus [23]): 83.6 mmHg; systolic blood pressure (Mus musculus [24]): 103.4 mmHg; Activity (Heart [18]): 187 cmH2O; Activity (Mus musculus [25]): Active; Activity (Mus musculus [26]): 488 bpm; Activity (Heart [19]): 5698 cmH2O/ms; systolic blood pressure (Mus musculus [27]): 120.2 mmHg; mean blood pressure (Mus musculus [28]): 95.4 mmHg; Activity (Mus musculus [29]): 442 bpm
COS(=O)(=O)CCO/N=[N+](\[O-])NC(C)C			42%	10.6%	1.4%	1.3%	15.1%	0.4%	1.9%	0.2%	17.1 h	1.9%	1.2%	16.7%	0.2%	
CONS(=O)(=O)CCO/N=[N+](\[O-])NC(C)C	46.2%	51.3%	10.4%	0.8%	5.9%	29%	62.9%	0.5%	12.9%	0.4%	8.9 h	33.5%	17.3%	52.6%	1.8%	
